Values after ≈ are worked out from the molar mass of the structure shown.
Experiments:
Format in all cases: functional
[1] = tested on: Staphylococcus aureus; assay: Antibacterial activity against Staphylococcus aureus 42 in absence of 1% bovine pulmonary surfactant by CLSI method; conditions: Staphylococcus aureus, 42, Pulmonary surfactant
In short: (§1)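 Broth MIC in Mueller-Hinton broth with 50 mg/liter CaCl2, run with or without 1% bovine pulmonary surfactant, following CLSI methods. Colonies came from frozen stocks streaked on sheep-blood tryptic soy agar (37°C, ~24 h). Incubation was at 37°C with rotation at 200 rpm. The ratio is MIC with surfactant divided by MIC without.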

[2] = tested on: Staphylococcus aureus; assay: Ratio of MIC for Staphylococcus aureus 42 in presence of 1% bovine pulmonary surfactant to MIC for Staphylococcus aureus 42 in absence of 1% bovine pulmonary surfactant; in short: as §1
[3] = tested on: Staphylococcus aureus; assay: Antibacterial activity against Staphylococcus aureus 42 in presence of 1% bovine pulmonary surfactant by CLSI method; conditions: Staphylococcus aureus, 42, Pulmonary surfactant; in short: as §1

Row | Structure (SMILES) | MIC [1] | Ratio [2] | MIC [3]
1 | CC[C@H](C)[C@@H]1NC(=O)[C@H](CCC(=O)O)NC(=O)[C@@H](CC(N)=O)NC(=O)CNC(=O)[C@H]([C@H](OC)C(=O)O)NC(=O)[C@@H](CC(N)=O)NC(=O)[C@H](CC(=O)O)NC(=O)[C@H](C)NC(=O)CN(C)C(=O)[C@@H](NC(=O)[C@@H](NC(=O)[C@@H](CCC(=O)O)NC(=O)[C@H](Cc2c[nH]c3ccccc23)NC(=O)CCCCCCCC(C)C)[C@H](O)C(N)=O)[C@H](C)OC1=O | 16 mg/L (≈ 9.73 µM) | 1 | 16 mg/L
2 | CC(C)CCCCCCCC(=O)N[C@@H](Cc1c[nH]c2ccccc12)C(=O)N[C@H](CC(N)=O)C(=O)N[C@@H](CC(=O)O)C(=O)N[C@@H]1C(=O)NCC(=O)N[C@@H](CCCN)C(=O)N[C@@H](CC(=O)O)C(=O)N[C@H](CCCCN)C(=O)N[C@@H](CC(=O)O)C(=O)NCC(=O)N[C@H](CC(N)=O)C(=O)N[C@@H]([C@H](C)CC(=O)O)C(=O)N[C@@H](CC(=O)c2ccccc2N)C(=O)O[C@H]1C | 1 mg/L (≈ 0.582 µM) | 32 | 32 mg/L
3 | CC[C@H](C)[C@@H]1NC(=O)[C@H]([C@H](C)CC(=O)O)NC(=O)[C@@H](CC(N)=O)NC(=O)CNC(=O)[C@H]([C@H](OC)C(=O)O)NC(=O)[C@@H](C)NC(=O)[C@H](CC(=O)O)NC(=O)[C@H](C)NC(=O)CN(C)C(=O)[C@@H](NC(=O)[C@@H](NC(=O)[C@@H](CCC(=O)O)NC(=O)[C@H](Cc2c[nH]c3ccccc23)NC(=O)CCCCCCCC(C)C)[C@H](O)C(N)=O)[C@H](C)OC1=O | 1 mg/L (≈ 0.619 µM) | 32 | 32 mg/L
4 | CC[C@H](C)[C@@H]1NC(=O)[C@H](CCC(=O)O)NC(=O)[C@@H](C)NC(=O)CNC(=O)[C@H]([C@H](OC)C(=O)O)NC(=O)[C@@H](CCCCN)NC(=O)[C@H](CC(=O)O)NC(=O)[C@H](C)NC(=O)CN(C)C(=O)[C@@H](NC(=O)[C@@H](NC(=O)[C@@H](CCC(=O)O)NC(=O)[C@H](Cc2c[nH]c3ccccc23)NC(=O)CCCCCCCC(C)C)[C@H](O)C(N)=O)[C@H](C)OC1=O | 8 mg/L (≈ 4.95 µM) | 2 | 16 mg/L
5 | CC(C)CCCCCCCC(=O)N[C@@H](Cc1c[nH]c2ccccc12)C(=O)N[C@H](CC(N)=O)C(=O)N[C@@H](CC(=O)O)C(=O)N[C@@H]1C(=O)NCC(=O)N[C@@H](CCCN)C(=O)N[C@@H](CC(=O)O)C(=O)N[C@H](C)C(=O)N[C@@H](CC(=O)O)C(=O)NCC(=O)N[C@H](CC(N)=O)C(=O)N[C@@H]([C@H](C)CC(=O)O)C(=O)N[C@@H](CC(=O)c2ccccc2N)C(=O)O[C@H]1C | 1 mg/L (≈ 0.602 µM) | 16 | 16 mg/L
6 | CC[C@H](C)[C@@H]1NC(=O)[C@H](CCC(=O)O)NC(=O)[C@@H](CO)NC(=O)CNC(=O)[C@H]([C@H](OC)C(=O)O)NC(=O)[C@@H](CCCCN)NC(=O)[C@H](CC(=O)O)NC(=O)[C@H](C)NC(=O)CN(C)C(=O)[C@@H](NC(=O)[C@@H](NC(=O)[C@@H](CCC(=O)O)NC(=O)[C@H](Cc2c[nH]c3ccccc23)NC(=O)CCCCCCCC(C)C)[C@H](O)C(N)=O)[C@H](C)OC1=O | 64 mg/L (≈ 39.2 µM) | 2 | 128 mg/L
7 | CC[C@H](C)[C@@H]1NC(=O)[C@H](CCC(=O)O)NC(=O)[C@@H](CC(N)=O)NC(=O)CNC(=O)[C@H]([C@H](OC)C(=O)O)NC(=O)[C@@H](C)NC(=O)[C@H](CC(=O)O)NC(=O)[C@H](C)NC(=O)CN(C)C(=O)[C@@H](NC(=O)[C@@H](NC(=O)[C@@H](CCC(=O)O)NC(=O)[C@H](Cc2c[nH]c3ccccc23)NC(=O)CCCCCCCC(C)C)[C@H](O)C(N)=O)[C@H](C)OC1=O | 4 mg/L (≈ 2.5 µM) | 2 | 8 mg/L
8 | CC(C)CCCCCCCC(=O)N[C@@H](Cc1c[nH]c2ccccc12)C(=O)N[C@H](CC(N)=O)C(=O)N[C@@H](CC(=O)O)C(=O)N[C@@H]1C(=O)NCC(=O)N[C@@H](CCCN)C(=O)N[C@@H](CC(=O)O)C(=O)N[C@H](C)C(=O)N[C@@H](CC(=O)O)C(=O)NCC(=O)N[C@H](CO)C(=O)N[C@@H]([C@H](C)CC(=O)O)C(=O)N[C@@H](C(C)C)C(=O)O[C@H]1C | 4 mg/L (≈ 2.59 µM) | 2 | 8 mg/L
9 | CC(C)CCCCCCCC(=O)N[C@@H](Cc1c[nH]c2ccccc12)C(=O)N[C@H](CC(N)=O)C(=O)N[C@@H](CC(=O)O)C(=O)N[C@@H]1C(=O)NCC(=O)N[C@@H](CCCN)C(=O)N[C@@H](CC(=O)O)C(=O)N[C@H](C)C(=O)N[C@@H](CC(=O)O)C(=O)NCC(=O)N[C@H](C)C(=O)N[C@@H]([C@H](C)CC(=O)O)C(=O)N[C@@H](CC(=O)c2ccccc2N)C(=O)O[C@H]1C | 1 mg/L (≈ 0.618 µM) | 16 | 16 mg/L
10 | CC[C@H](C)[C@@H]1NC(=O)[C@H]([C@H](C)CC(=O)O)NC(=O)[C@@H](CO)NC(=O)CNC(=O)[C@H](CC(=O)O)NC(=O)[C@@H](C)NC(=O)[C@H](CC(=O)O)NC(=O)[C@H](CCCN)NC(=O)CNC(=O)[C@@H](NC(=O)[C@H](CC(=O)O)NC(=O)[C@@H](CC(N)=O)NC(=O)[C@H](Cc2c[nH]c3ccccc23)NC(=O)CCCCCCCC(C)C)[C@H](C)OC1=O | 2 mg/L (≈ 1.28 µM) | 4 | 8 mg/L
11 | CC[C@H](C)[C@@H]1NC(=O)[C@H](CCC(=O)O)NC(=O)[C@@H](CC(N)=O)NC(=O)CNC(=O)[C@H]([C@H](OC)C(=O)O)NC(=O)[C@@H](CO)NC(=O)[C@H](CC(=O)O)NC(=O)[C@H](C)NC(=O)CN(C)C(=O)[C@@H](NC(=O)[C@@H](NC(=O)[C@@H](CCC(=O)O)NC(=O)[C@H](Cc2c[nH]c3ccccc23)NC(=O)CCCCCCCC(C)C)[C@H](O)C(N)=O)[C@H](C)OC1=O | 8 mg/L (≈ 4.95 µM) | 1 | 8 mg/L
12 | CC(C)CCCCCCCC(=O)N[C@@H](Cc1c[nH]c2ccccc12)C(=O)N[C@H](CC(N)=O)C(=O)N[C@@H](CC(=O)O)C(=O)N[C@@H]1C(=O)NCC(=O)N[C@@H](CCCN)C(=O)N[C@@H](CC(=O)O)C(=O)N[C@H](C)C(=O)N[C@@H](CC(=O)O)C(=O)NCC(=O)N[C@H](CO)C(=O)N[C@@H]([C@H](C)CC(=O)O)C(=O)N[C@@H](Cc2c[nH]c3ccccc23)C(=O)O[C@H]1C | 1 mg/L (≈ 0.613 µM) | 32 | 32 mg/L
13 | CC[C@H](C)[C@@H]1NC(=O)[C@H]([C@H](C)CC(=O)O)NC(=O)[C@@H](CO)NC(=O)CNC(=O)[C@H]([C@H](OC)C(=O)O)NC(=O)[C@@H](CCCCN)NC(=O)[C@H](CC(=O)O)NC(=O)[C@H](C)NC(=O)CN(C)C(=O)[C@@H](NC(=O)[C@@H](NC(=O)[C@@H](CCC(=O)O)NC(=O)[C@H](Cc2c[nH]c3ccccc23)NC(=O)CCCCCCCC(C)C)[C@H](O)C(N)=O)[C@H](C)OC1=O | 2 mg/L (≈ 1.22 µM) | 8 | 16 mg/L
14 | CC(C)CCCCCCCC(=O)N[C@@H](Cc1c[nH]c2ccccc12)C(=O)N[C@H](CC(N)=O)C(=O)N[C@@H](CC(=O)O)C(=O)N[C@@H]1C(=O)NCC(=O)N[C@@H](CCCN)C(=O)N[C@@H](CC(=O)O)C(=O)N[C@H](C)C(=O)N[C@@H](CC(=O)O)C(=O)NCC(=O)N[C@H](CO)C(=O)N[C@@H]([C@H](C)CC(=O)O)C(=O)N[C@@H](CC(=O)c2ccccc2N)C(=O)O[C@H]1C | 0.5 mg/L (≈ 0.306 µM) | 128 | 64 mg/L
